TAG inh: reduces triacylglycerol accumulation in H9c2 cells; Nile Red lipid (TAG) fluorescence; cells loaded with 200 µM oleic acid; inhibition, % at 12.5 µM; hit rate 0.66% among 230,000;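 active = pattern-corrected inhibition of lipid staining of at least 50% with the nuclear-stain viability signal not falling by more than 50%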;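 note: 0% = DMSO wells and 100% = triacsin C control wells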
Jurkat NFkB inh: lowers PMA/ionomycin-induced NF-kB signal in Jurkat cells; hit rate 0.53% among 330,000; PMA/ionomycin-induced NF-kB luciferase reporter, luminescence; inhibition, % at 4 µM; AID 435003; in the data active = inhibition above about 50%
Gli-Sufu antag: blocks Gli-Sufu signaling in a luciferase reporter. Sufu-KO-LIGHT fibroblasts, Gli luciferase reporter luminescence. inhibition, % at 5 µM. hit rate 0.74% among 340,000. AID 588413;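 active = inhibition above about 55%, limit read from the data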;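 note: 0% = DMSO-treated cells and 100% = wells with medium but no cells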
iPSC survival up: increases survival of single human iPS cells | AID 602274 | survival enhancement, % at 20 µM | hit rate 0.044% among 360,000 | hiPSC single-cell survival, ATPlite luminescence; 100% = ROCK inhibitor wells, 0% = DMSO; in the data active = survival enhancement above about 18%;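 note: cells exposed to compounds for 16 hours before the ATP read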
697 NFkB inh: lowers PMA/ionomycin-induced NF-kB signal in 697 B cells | inhibition, % at 4 µM | hit rate 0.33% among 330,000 | 697 B-cell NF-kB luciferase reporter, 16 h; in the data active = inhibition above about 35%
Hep lipid drop: modulators of hepatic lipid droplet formation; AML12 mouse hepatocytes, oleate lipid droplets, BODIPY imaging; inhibition, % at 6.5 µM; hit rate 0.4% among 240,000;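 active = lipid droplet intensity inhibited by at least 50%, with more than 500 cells counted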
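Assay system: AML12 mouse liver cells | Compound: 6.5 µM single-point dosing | Schedule: Overnight exposure | Technique: Fluorescence imaging, 20x objective, two fields per well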
TAG conf: triacylglycerol accumulation inhibition, confirmation; inhibition, % at 12.5 µM; hit rate 71% among 990; AID 651629; H9c2 lipid accumulation, Nile Red fluorescence; cells loaded with 200 µM oleic acid; shares compounds with TAG inh;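 active = mean inhibition across replicates of 40% or more; inactive = mean inhibition below 40%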;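 note: plate controls were DMSO only wells for no effect and Triacsin C treated wells for full effect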
Numbers without * were called inactive; x = not tested or not shown; ! = repeats disagree. In the library only some 1.8% were active in any assay of this set; here they are far more common.

SMILES	TAG inh	Jurkat NFkB inh	Gli-Sufu antag	iPSC survival up	697 NFkB inh	Hep lipid drop	TAG conf
CCCc1cc(=O)oc2cc(C)cc(OCC(=O)Nc3ccccn3)c12	x	3	9	0	-3	16	x
O=C1C=CC(O)C2(CO)OC12 (stereo not drawn)	81*	x	x	-2	x	x	86*
COc1ccc2[nH]c3c(c2c1)CCN1C(=O)C(CC(=O)NCc2cccc(C(F)(F)F)c2)C[C@H](C(=O)N2CCCCC2)[C@@]31CCc1ccccc1 (stereo partly drawn)	102*	x	-6	0	10	x	90*
O=C(CC1C(=O)NCCN1Cc1c(F)cccc1Cl)NCCCOc1cccnc1 (stereo not drawn)	x	-4	-3	0	-10	-27	x
O=C(CCc1c[nH]c2ccccc12)OCc1ccc(Br)cc1	7	43	5	1	8	-11	x
Cc1ccc(-c2ccc(SCC(=O)Nc3ccc4c(c3)OCCO4)nn2)cc1	x	-1	-6	-3	-47	-31	x
COc1ccc(NC2=NC(=S)N(c3ccc(C)cc3)C23CCCCC3)cc1	57*	-17	-3	4	-19	x	30
O=C(O)c1ccc(S(=O)(=O)c2ccc(Sc3ccc(C(=O)O)c(C(=O)O)c3)cc2)cc1	-2	-12	-8	0	-3	2	x
N#CCC(=O)N/N=C/c1cn(Cc2ccc(Cl)c(Cl)c2)c2ccccc12	73*	8	5	0	19	-3	58*
O=C(Nc1ccc2nc3ccccc3nc2c1)c1ccccc1	14	x	-99	-2	x	16	x
COc1ccc(-c2cc(C(F)F)n3ncc(C(=O)Nc4cccc(S(=O)(=O)N5CCOCC5)c4)c3n2)cc1	58*	11	27	0	-16	-3	50*
O=C(Cc1n[nH]c(=O)c2ccccc12)OCC(=O)c1ccc2c(c1)OCCO2	81*	43	2	1	-30	x	56*
CCCN1C(=O)c2ccc(C(=O)NC3=NCCS3)cc2C1=O	10	3	7	2	0	-20	x
Cc1cccc(C(=O)Nc2ccc(N3CCN(S(C)(=O)=O)CC3)cc2)c1	-3	15	-44	0	-5	20	x
CCOC(=O)N1CCN(C(=O)c2cccc(S(=O)(=O)Nc3ccccc3Cl)c2)CC1	5	-2	3	0	19	x	x
CCCC(=O)Nc1nc2nc(-c3ccccc3)cc(-c3ccccc3)n2n1	52*	7	9	0	32	x	36
Cc1nn(-c2ccc([N+](=O)[O-])cc2)c2c1C(c1ccc(OC(F)F)cc1)N1C(=N2)C(=O)Nc2ccccc21 (stereo not drawn)	65*	40	20	1	16	26	69*
Cc1cccc(N2CCN(S(=O)(=O)c3c(C)nc4scc(C)n4c3=O)CC2)c1C	x	-16	12	-1	-48	3	x
CCOC(=O)c1sc(=S)n(-c2ccc(OC)cc2)c1C	-6	9	-11	0	8	1	x
COc1ccc(-c2nn(-c3ccccc3)cc2/C=C/C(=O)OCC(=O)Nc2ccccc2C#N)cc1	67*	-2	11	0	-8	x	77*
CCOC(=O)c1cnn(-c2nc(-c3ccccc3)nc3c2COC(C)(C)C3)c1N	54*	-10	-3	3	16	x	20
Cc1ccc(N/C(N)=N/c2nc3c(c(=O)[nH]2)CCCC3)c(C)c1	x	48	-1	2	-53	x	x
CCN1CCN(Cc2ccc(NC(=O)c3cc(NC(=O)c4cc5cccc(OC)c5o4)cc(OC)c3)cc2C(F)(F)F)CC1	60*!	-10	-3	-4	-7	7	68*
CSc1sc(-c2ccnc(=S)[nH]2)c(-c2ccccc2)c1C#N	75*	12	10	0	-2	7	4
CC1CCCCN1c1ncnc2ccccc12 (stereo not drawn)	x	23	22	-1	-60	-6	x
SMILES	TAG inh	Jurkat NFkB inh	Gli-Sufu antag	iPSC survival up	697 NFkB inh	Hep lipid drop	TAG conf
COc1ccc(CC(N)c2csc(NC(=O)Nc3ccccc3C(C)C)n2)cc1 (stereo not drawn)	58*	x	x	-4	x	x	42*
COc1ccc(C(C)=O)cc1CSc1nnc(Nc2ccccc2C)s1	x	20	-2	-1	13	5	x
OCCN1CCN(CC(O)COc2ccc(C34CC5CC(CC(C5)C3)C4)cc2)CC1 (stereo not drawn)	63*	-33	12	0	-38	2	37
O=C(C/C=N\O)Nc1ccc(Oc2ccccc2)cc1	26	3	-8	-2	15	7	x
COc1cc(-c2nc3ccccn3c2/N=C/c2cc(OC)c(O)cc2Cl)ccc1O	19	-12	-9	1	20	-4	x
CSCC(=O)NC1CCCc2c1cnn2-c1ccc(C)c(C)c1 (stereo not drawn)	5	-33	15	0	-26	7	x
CCOC(=O)CN(C(=O)CSc1nnc2c(n1)[nH]c1ccccc12)c1ccccc1	51*	0	4	-2	-23	x	29
COc1ccccc1NS(=O)(=O)c1cc(NC(=O)/C=C/c2cccs2)ccc1N1CCOCC1	54*	18	43	-2	-51	5	32
Cc1cc2nn(-c3ccc(F)cc3)nc2cc1N	x	-131	-87	0	-140	14	x
O=C(Cc1ccccc1)Nc1nc(-c2cccs2)cs1	62*	-16	-24	-1	-1	x	32
Cc1ccc(NC(=O)c2cc([N+](=O)[O-])ccc2NCc2cccnc2)cc1Cl	68*	-11	13	0	-2	x	40*
COc1cc(/C=C/CN2CCC(C(=O)NC(c3ccc(F)cc3)c3ccc4ccccc4n3)CC2)ccc1OC(C)=O (stereo not drawn)	54*	x	x	-2	x	x	54*
Cn1cccc1C(=O)C(=O)Nc1ccc(Cl)cc1	10	-112	-85	-2	-162	x	x
Cc1cc([N+](=O)[O-])nn1Cn1nc([N+](=O)[O-])cc1C	-11	-18	2	-1	9	-11	x

Bioassay records as filed in PubChem.
